SMILES strings stand for the structures. The source made the active and inactive calls.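 How the source made its calls: active means growth-lowering compounds whose AC50 is at most ten times the top tested dose; inconclusive means flat curve with moderate signal loss, or a poor fit; inactive means the rest.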

For 29 compounds, max activity and AC50 results are on record in PubChem BioAssay AID493157 (Broad Institute, 2011).

Test [1] is described as follows: single-agent antifungal toxicity on Candida – CaCi-2 strain, Alamar Blue, dry powder, set 8, counter-screen for antifungal drug resistance project, dose response (AID 493157). As to conditions: C. albicans CaCi-2 growth without fluconazole, Alamar Blue, 48 h. Summed up:
(§1)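 material = fluconazole-resistant Candida albicans clinical isolate CaCi-2, no fluconazole present | input = inoculum OD600 0.00015 | doses = pinned compound alone | schedule = 48 h static growth, 37 °C, 2 h room-temperature dye | signal = Alamar Blue fluorescence, final 1:200 dilution, Ex 544 nm, Em 590 nm | measure = yeast growth via fluorescence | controls = geldanamycin as positive control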

In test [2] the test system is C. albicans CaCi-2 (fluconazole-resistant clinical isolate) growth without fluconazole, Alamar Blue, 48 h. Described as above. Summed up:
as §1

Take `O=C1OCCC1n1nc(-c2ccccc2)c2ccccc21` (centres undefined): the max activity in test [1] (at 0.195 µM) was -31.5% (inactive).
Consider `CCCCn1nc(-c2ccccc2)c2ccccc21`, for which the max activity in test [1] (at 26 µM) is 28% (inactive).
For the compound `COC(=O)Cn1nc(-c2ccccc2)c2ccccc21`, in test [1] (at 12 µM), the max activity is 35.4% (inactive).
In the case of `CC1CCN(C(=O)Cn2c3ccccc3c3nc4n(c(=O)c32)CCS4)CC1`, the max activity in test [1] (at 12 µM) is -29.8% (inactive).
For `COC(=O)Cn1nc(I)c2ccccc21`, the max activity in test [1] (at 1.6 µM) is -30.3% (inactive).
Regarding `O=C(Cn1c2ccccc2c2nc3n(c(=O)c21)CCS3)N1CCCC1`, the max activity in test [1] (at 12 µM) was 17.2% (inactive).
For the compound `COC(=O)Cn1nc(-c2cccc(F)c2)c2ccccc21`, in test [1] (at 0.8 µM), the max activity was -22.1% (inactive).
With `CCC(=O)Cn1nc(-c2ccccc2)c2ccccc21`, the max activity in test [1] (at 0.8 µM) is -10.2% (inactive).
Turning to `COC(=O)Cn1nc(-c2ccc(F)cc2)c2ccccc21`, the max activity in test [1] (at 3 µM) was -27% (inactive).
For `COC(=O)Cn1nc(-c2ccc(C#N)cc2)c2ccccc21`, in test [1] (at 26 µM), the max activity is -38.6% (inactive).
Consider `CCN(CC)C(=O)Cn1c2ccccc2c2nc3n(c(=O)c21)CCS3`, for which the max activity in test [1] (at 0.38 µM) was -31.2% (inactive).
As for `COC(=O)CCCn1nc(-c2ccccc2)c2ccccc21`, the max activity in test [1] (at 1.6 µM) was -17.6% (inactive).
As to `O=C(Cn1c2ccccc2c2nc3n(c(=O)c21)CCS3)N1CCCCC1`, the max activity in test [1] (at 0.1 µM) is -24.6% (inactive).
Turning to `O=C(O)Cn1nc(-c2ccccc2)c2ccccc21`, the max activity in test [1] (at 6 µM) is 18.6% (inactive).
Consider `COC(=O)Cn1nc(-c2ccccc2)c2ccc(C(F)(F)F)cc21`, for which the max activity in test [1] (at 0.1 µM) is -34% (inactive).
With `O=C(Cn1c2ccc(F)cc2c2nc3n(c(=O)c21)CCS3)N1CCCCCC1`, the max activity in test [1] (at 26 µM) is 13.5% (inactive).
For `CCN(CC)C(=O)Cn1c2ccc(F)cc2c2nc3n(c(=O)c21)CCS3`, the max activity in test [1] (at 0.38 µM) was -28.9% (inactive).
In the case of `O=C(Cn1c2ccccc2c2nc3n(c(=O)c21)CCS3)N1CCOCC1`, in test [1] (at 0.8 µM), the max activity was -18.5% (inactive).
On to `O=C(Cn1c2ccc(F)cc2c2nc3n(c(=O)c21)CCS3)N1CCCC1`, for which the max activity in test [1] (at 0.1 µM) is -25.8% (inactive).
Take `COC(=O)Cn1c(-c2ccccc2)nc2ccccc21`: the max activity in test [1] (at 6 µM) was 19.2% (inactive).
On to `O=C(Cn1c2ccccc2c2ccncc21)N1CCCCC1`, for which the max activity in test [1] (at 6 µM) is -15.9% (inactive).
On to `COC(=O)Cn1ncc2ccccc21`, for which the max activity in test [1] (at 26 µM) was -25.4% (inactive).
Same read-out and setting: the result for `COC(=O)Cn1nc(-c2ccccc2C)c2ccccc21` reads 1.36% (inactive).
In the case of `FC(F)(F)c1ccc(-c2n[nH]c3ccccc23)cc1`, the max activity in test [1] (at 0.195 µM) was -25.6% (inactive).
As usually defined, the AC50 is the concentration at which the activity in the assay is half-maximal. As to `O=C(Cn1nc(-c2ccccc2)c2ccccc21)OC1CCC1`, in test [2], the AC50 was > 26 µM (inactive).
For `O=C(Cn1c2ccc(F)cc2c2nc3n(c(=O)c21)CCS3)N1CCCCC1`, in test [1] (at 26 µM), the max activity was 27.4% (inactive).
As to `COC(=O)Cn1nc(-c2ccccc2)c2cccc(C(F)(F)F)c21`, the max activity in test [1] (at 0.1 µM) was -21.2% (inactive).
For the compound `COc1ccc(-c2n[nH]c3ccccc23)cc1`, the max activity in test [1] (at 6 µM) was -32.5% (inactive).
For `COC(=O)C(C)(C)n1nc(-c2ccccc2)c2ccccc21`, the max activity in test [1] (at 0.1 µM) is -31.3% (inactive).
